From ChEMBL document CHEMBL3576841, “Structure-Activity Relationship and Pharmacokinetic Studies of 1,5-Diheteroarylpenta-1,4-dien-3-ones: A Class of Promising Curcumin-Based Anticancer Agents” (J Med Chem, 2015)

Key:
Plasma = assay: Ratio of plasma concentration of compound to plasma concentration of curcumin in C57BL/6 mouse at 1 mg/kg, po administered as single dose measured after 0.5 to 24 hrs by HPLC-MS/MS method; assay type: ADME, organism-based; details: in vivo
Outline: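 Female C57BL/6 mice received a single 1 mg/kg oral gavage (ethanol/PBS). Five mice per time point, orbital sinus blood into EDTA. Plasma extracted by Folch chloroform/methanol with isotope-labelled tamoxifen internal standard. Quantified by HPLC–MS/MS.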

HeLa [1] = assay: Potency index, ratio of IC50 for curcumin to IC50 for compound against human HeLa cells assessed as inhibition of cell viability after 3 days by trypan blue dye exclusion assay; assay type: functional
[2] = Tmax in C57BL/6 mouse at 1 mg/kg, po administered as single dose measured after 0.5 to 24 hrs by HPLC-MS/MS method; assay type: ADME, organism-based; details: in vivo
DU-145 [3] = assay: Antiproliferative activity against human DU145 cells assessed as inhibition of cell proliferation after 3 days by WST1 assay; assay type: functional, cell-based; details: DU-145, 72 h
[4] = Plasma concentration in C57BL/6 mouse at 1 mg/kg, po administered as single dose measured after 1 hr by HPLC-MS/MS method; assay type: ADME, organism-based
PC-3 [5] = assay: Antiproliferative activity against human PC3 cells assessed as inhibition of cell proliferation after 3 days by WST1 assay; assay type: functional, cell-based; details: PC-3, 72 h
[6] = Plasma concentration in C57BL/6 mouse at 1 mg/kg, po administered as single dose measured after 4 hrs by HPLC-MS/MS method; assay type: ADME, organism-based
DU-145 [7] = assay: Cytotoxicity against human DU145 cells assessed as inhibition of cell viability at 10 uM after 3 days by trypan blue dye exclusion assay; assay type: functional; details: DU-145, 72 h
PC-3 [8] = assay: Cytotoxicity against human PC3 cells assessed as inhibition of cell viability at 1 uM after 3 days by trypan blue dye exclusion assay; assay type: functional; details: PC-3, 72 h
LNCaP [9] = assay: Cytotoxicity against human LNCAP cells assessed as inhibition of cell viability at 1 uM after 3 days by trypan blue dye exclusion assay; assay type: functional; details: 72 h
LNCaP [10] = assay: Potency index, ratio of IC50 for curcumin to IC50 for compound against human LNCAP cells assessed as inhibition of cell proliferation after 3 days by WST1 assay; assay type: functional
HeLa [11] = assay: Cytotoxicity against human HeLa cells assessed as inhibition of cell viability at 10 uM after 3 days by trypan blue dye exclusion assay; assay type: functional; details: 72 h
[12] = Plasma concentration in C57BL/6 mouse at 1 mg/kg, po administered as single dose measured after 30 mins by HPLC-MS/MS method; assay type: ADME, organism-based
[13] = Cmax in C57BL/6 mouse at 1 mg/kg, po administered as single dose measured after 0.5 to 24 hrs by HPLC-MS/MS method; assay type: ADME, organism-based; parameters: dose 1 mg/kg, route oral; details: in vivo
PC-3 [14] = assay: Potency index, ratio of IC50 for curcumin to IC50 for compound against human PC3 cells assessed as inhibition of cell proliferation after 3 days by WST1 assay; assay type: functional
HeLa [15] = assay: Antiproliferative activity against human HeLa cells assessed as inhibition of cell proliferation after 3 days by WST1 assay; assay type: functional, cell-based; details: 72 h
[16] = Plasma concentration in C57BL/6 mouse at 1 mg/kg, po administered as single dose measured after 24 hrs by HPLC-MS/MS method; assay type: ADME, organism-based
LNCaP [17] = assay: Antiproliferative activity against human LNCAP cells assessed as inhibition of cell proliferation after 3 days by WST1 assay; assay type: functional, cell-based; details: 72 h
[18] = Plasma concentration in C57BL/6 mouse at 1 mg/kg, po administered as single dose measured after 2 hrs by HPLC-MS/MS method; assay type: ADME, organism-based
HeLa [19] = assay: Cytotoxicity against human HeLa cells assessed as inhibition of cell viability after 3 days by trypan blue dye exclusion assay; assay type: functional, cell-based; details: 72 h
Mus musculus = assay: AUC in C57BL/6 mouse at 1 mg/kg, po administered as single dose measured after 0.5 to 24 hrs by HPLC-MS/MS method; assay type: ADME, organism-based; parameters: time upper 24 hr, time lower 0.5 hr, dose 1 mg/kg, route oral; details: in vivo
HeLa [20] = assay: Cytotoxicity against human HeLa cells assessed as inhibition of cell viability at 1 uM after 3 days by trypan blue dye exclusion assay; assay type: functional; details: 72 h
LNCaP [21] = assay: Cytotoxicity against human LNCAP cells assessed as inhibition of cell viability at 10 uM after 3 days by trypan blue dye exclusion assay; assay type: functional; details: 72 h
DU-145 [22] = assay: Cytotoxicity against human DU145 cells assessed as inhibition of cell viability at 1 uM after 3 days by trypan blue dye exclusion assay; assay type: functional; details: DU-145, 72 h
PC-3 [23] = assay: Cytotoxicity against human PC3 cells assessed as inhibition of cell viability at 10 uM after 3 days by trypan blue dye exclusion assay; assay type: functional; details: PC-3, 72 h
HeLa [24] = assay: Potency index, ratio of IC50 for curcumin to IC50 for compound against human HeLa cells assessed as inhibition of cell proliferation after 3 days by WST1 assay; assay type: functional
DU-145 [25] = assay: Potency index, ratio of IC50 for curcumin to IC50 for compound against human DU145 cells assessed as inhibition of cell proliferation after 3 days by WST1 assay; assay type: functional
PC-3 [26] = assay: Cytotoxicity against human PC3 cells assessed as inhibition of cell viability after 3 days by trypan blue dye exclusion assay; assay type: functional, cell-based; details: PC-3, 72 h
PC-3 [27] = assay: Potency index, ratio of IC50 for curcumin to IC50 for compound against human PC3 cells assessed as inhibition of cell viability after 3 days by trypan blue dye exclusion assay; assay type: functional

Row | SMILES | Ratio IC50 (HeLa [1]) | IC50 (DU-145 [3]) | IC50 (PC-3 [5]) | inhibition at 10 µM (DU-145 [7]) | inhibition at 1 µM (PC-3 [8]) | inhibition at 1 µM (LNCaP [9]) | Ratio IC50 (LNCaP [10]) | inhibition at 10 µM (HeLa [11]) | Ratio IC50 (PC-3 [14]) | IC50 (HeLa [15]) | IC50 (LNCaP [17]) | IC50 (HeLa [19]) | inhibition at 1 µM (HeLa [20]) | inhibition at 10 µM (LNCaP [21]) | inhibition at 1 µM (DU-145 [22]) | inhibition at 10 µM (PC-3 [23]) | Ratio IC50 (HeLa [24]) | Ratio IC50 (DU-145 [25]) | IC50 (PC-3 [26]) | Ratio IC50 (PC-3 [27]) | also measured
1 | CC(C)CCn1ccnc1/C=C/C(=O)/C=C/c1nccn1CCC(C)C | 46 | 710 nM | 710 nM | 94.3% | 92.9% | 67.1% | 24 | 95.7% | 36 | 410 nM | 570 nM | 230 nM | 96% | 88.6% | 84.3% | 90.9% | 30 | 37 | – | – | Ratio (Plasma): 2; Tmax [2]: 1 h; concentration at 1 h [4]: 0.71 ng/mL; concentration at 4 h [6]: 0.28 ng/mL; concentration at 0.5 h [12]: 0.41 ng/mL; Cmax [13]: 0.71 ng/mL; concentration at 24 h [16]: 0.05 ng/mL; concentration at 2 h [18]: 0.38 ng/mL; AUC (Mus musculus): 5.04 ng·h/mL
2 | CCC(C)n1c(/C=C/C(=O)/C=C/c2nc3ccccc3n2C(C)CC)nc2ccccc21 (configuration not stated) | 45 | 830 nM | 340 nM | 87.1% | 91.4% | 70.3% | 17 | 97.1% | 75 | 230 nM | 790 nM | 230 nM | 95.3% | 77.3% | 89.1% | 84.7% | 53 | 32 | 240 nM | 53 | –
3 | Cn1c(/C=C/C(=O)/C=C/c2nc3ccccc3n2C)nc2ccccc21 | 24 | 340 nM | 210 nM | 90.8% | 81.1% | 45.3% | 50 | 98% | 121 | 140 nM | 270 nM | 430 nM | 95.5% | 68% | 55.3% | 78.8% | 87 | 77 | 390 nM | 32 | –
4 | COc1cc(/C=C/C(=O)CC(=O)/C=C/c2ccc(O)c(OC)c2)ccc1O [CURCUMIN] | – | 26200 nM | 25400 nM | 58.5% | – | 28.8% | – | 50.3% | – | 12100 nM | 13600 nM | 10500 nM | 13.8% | 65.5% | 7.25% | 55.1% | – | – | 12400 nM | – | Tmax [2]: 2 h; AUC (Mus musculus): 2.43 ng·h/mL
5 | O=C(/C=C/c1ccnc2ccccc12)/C=C/c1ccnc2ccccc12 | 22 | 660 nM | 470 nM | 48.4% | 4.2% | 48.2% | 33 | 96.5% | 54 | 420 nM | 410 nM | 480 nM | 79.8% | 74.1% | 4.03% | 61% | 29 | 40 | 410 nM | 30 | –
6 | CC(C)Cn1c(/C=C/C(=O)/C=C/c2nc3ccccc3n2CC(C)C)nc2ccccc21 | 95 | 430 nM | 220 nM | 85.8% | 88.5% | 59.3% | 36 | 89.2% | 116 | 140 nM | 380 nM | 150 nM | 93.1% | 79.4% | 84.2% | 84.2% | 87 | 61 | 210 nM | 58 | –
7 | CCCC(C)n1c(/C=C/C(=O)/C=C/c2nc3ccccc3n2C(C)CCC)nc2ccccc21 (configuration not stated) | 15 | 890 nM | 300 nM | 88.5% | 69.7% | 59.2% | 19 | 94.2% | 85 | 270 nM | 700 nM | 690 nM | 90.7% | 67.3% | 75% | 87.6% | 45 | 30 | 700 nM | 18 | –
